Results published in ChEMBL document CHEMBL5107946, “SF5- and SCF3-substituted tetrahydroquinoline compounds as potent bactericidal agents against multidrug-resistant persister Gram-positive bacteria” (RSC Med Chem, 2021).
Converted amounts (≈) assume the structure as drawn. The source made the active and inactive calls.

How the values were obtained:
[1] = tested on: Staphylococcus aureus; assay: Antibacterial activity against methicillin-resistant Staphylococcus aureus USA300 assessed as bacterial growth inhibition incubated for 18 to 20 hrs by CLSI based broth microdilution assay; type: functional; settings: time 18-20 hrs
Method in brief: (§1)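 CLSI broth microdilution; compounds and control antibiotics made up at 10 mg mL−1 in DMSO (stock), serially diluted 1:2 across the plate. Inoculum adjusted to 0.5 McFarland, then diluted 1:100 into wells. Plates incubated static at 37 °C for 18–20 h before MIC read.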

[2] = tested on: Staphylococcus aureus; assay: Antibacterial activity against methicillin-resistant Staphylococcus aureus ATCC 33592 assessed as bacterial growth inhibition incubated for 18 to 20 hrs by CLSI based broth microdilution assay; type: functional; settings: time 18-20 hrs; method in brief: as §1
[3] = tested on: Enterococcus faecalis; assay: Antibacterial activity against Enterococcus faecalis ATCC 29212 assessed as bacterial growth inhibition incubated for 18 to 20 hrs by CLSI based broth microdilution assay; type: functional; settings: time 18-20 hrs; method in brief: as §1
[4] = tested on: Staphylococcus aureus; assay: Bactericidal activity against Staphylococcus aureus ATCC 25923 assessed as reduction in colony forming unit incubated for 20 hrs; type: functional
Method in brief: (§2)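 Follows the broth microdilution MIC plate. 4 μL taken from each well without growth, spotted in duplicate on tryptic soy agar and incubated static at 37 °C for 20 h. MBC taken as the concentration giving 99.9% reduction in CFU.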

[5] = tested on: Staphylococcus aureus; assay: Bactericidal activity against methicillin-resistant Staphylococcus aureus USA300 assessed as reduction in colony forming unit incubated for 20 hrs; type: functional; method in brief: as §2
[6] = tested on: Staphylococcus aureus; assay: Bactericidal activity against methicillin-resistant Staphylococcus aureus ATCC 33592 assessed as reduction in colony forming unit incubated for 20 hrs; type: functional; method in brief: as §2
[7] = tested on: Enterococcus faecalis; assay: Bactericidal activity against Enterococcus faecalis ATCC 29212 assessed as reduction in colony forming unit incubated for 20 hrs; type: functional; method in brief: as §2
[8] = tested on: Listeria monocytogenes; assay: Bactericidal activity against Listeria monocytogenes ATCC 19115 assessed as reduction in colony forming unit incubated for 20 hrs; type: functional
Method in brief: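 MBC: after the MIC assay, 4 μL from wells with no growth were spotted in duplicate on TSA. Plates were incubated static at 37 °C for 20 h. MBC was taken as a 99.9% reduction in CFU.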

[9] = tested on: Staphylococcus aureus; assay: Antibacterial activity against methicillin-resistant Staphylococcus aureus USA300 (ARLG 1561) assessed as bacterial growth inhibition incubated for 18 to 20 hrs by CLSI based broth microdilution assay; type: functional; settings: time 18-20 hrs; method in brief: as §1
[10] = tested on: Staphylococcus aureus; assay: Antibacterial activity against methicillin-resistant Staphylococcus aureus USA300 (ARLG 1567) assessed as bacterial growth inhibition incubated for 18 to 20 hrs by CLSI based broth microdilution assay; type: functional; settings: time 18-20 hrs; method in brief: as §1
[11] = tested on: Staphylococcus aureus; assay: Antibacterial activity against methicillin-resistant Staphylococcus aureus USA300 (ARLG 1568) assessed as bacterial growth inhibition incubated for 18 to 20 hrs by CLSI based broth microdilution assay; type: functional; settings: time 18-20 hrs; method in brief: as §1
[12] = tested on: Staphylococcus aureus; assay: Antibacterial activity against methicillin-resistant Staphylococcus aureus USA300 (ARLG 1569) assessed as bacterial growth inhibition incubated for 18 to 20 hrs by CLSI based broth microdilution assay; type: functional; settings: time 18-20 hrs; method in brief: as §1
[13] = tested on: Staphylococcus aureus; assay: Antibacterial activity against methicillin-resistant Staphylococcus aureus ST239 (ARLG 1663) assessed as bacterial growth inhibition incubated for 18 to 20 hrs by CLSI based broth microdilution assay; type: functional; settings: time 18-20 hrs; method in brief: as §1
[14] = tested on: Staphylococcus aureus; assay: Antibacterial activity against Staphylococcus aureus ATCC 25923 assessed as bacterial growth inhibition at 16 ug/ml incubated for 18 to 20 hrs by CLSI based broth microdilution assay; type: functional, organism-based; settings: dose 16.0 µg/ml, time 18-20 hrs
Method in brief: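 Single-concentration screen at 16 μg mL−1 final. Overnight TSB culture was diluted 1:1000 in cation-adjusted MHB and grown to early exponential phase. 1 mL of culture was added to compound in glass tubes and incubated overnight at 37 °C. OD600 was read and normalized to the DMSO control after subtracting medium-only OD.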

[15] = tested on: Staphylococcus aureus; assay: Bactericidal activity against methicillin-resistant Staphylococcus aureus ATCC 33592 assessed as reduction in colony forming unit at 4 x MIC incubated for 18 to 24 hrs by Time-kill analysis; type: functional, organism-based; settings: time 18-24 hrs
Method in brief: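 Log-phase time-kill. Overnight TSB culture diluted 1:1000 and grown to OD600 0.6, then diluted 1 in 10 in TSB (about 2.92 × 10^6 CFU per mL). Exposed at 1× or 4× MIC in triplicate at 37 °C. Samples taken at 0, 2, 4, 8, 12 and 24 h, serially diluted in PBS, plated on TSA in duplicate and counted after 18–20 h.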

[16] = tested on: Staphylococcus aureus; assay: Bactericidal activity against persister methicillin-resistant Staphylococcus aureus ATCC 33592 assessed as reduction in colony forming unit at 1 x MIC incubated for 6 hrs by Time-kill analysis; type: functional, organism-based
Method in brief: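 Stationary-phase (persister) time-kill. Overnight TSB culture diluted 1 in 10 in TSB directly (about 2.92 × 10^6 CFU per mL), with no regrowth step. Exposed at 1× or 4× MIC in triplicate at 37 °C. Samples taken at 0, 2, 4 and 6 h, serially diluted in PBS, plated on TSA in duplicate and incubated 18–24 h.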

[17] = tested on: Staphylococcus aureus; assay: Antibacterial activity against methicillin-resistant Staphylococcus aureus USA300 assessed as fold increase in MIC incubated for 30 days by resistance development based broth microdilution assay; type: functional; settings: time 30 day
Method in brief: (§3)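 Multi-step resistance selection over 30 days. MIC determined first. Each day, 5 μL from the turbid well just below the MIC was diluted 1:1000 in CA-MHB and used as inoculum for the next broth microdilution MIC. Resistance defined as a rise of more than four-fold over the starting MIC.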

[18] = tested on: Staphylococcus aureus; assay: Antibacterial activity against methicillin-resistant Staphylococcus aureus ATCC 33592 assessed as fold increase in MIC incubated for 30 days by resistance development based broth microdilution assay; type: functional; settings: time 30 day; method in brief: as §3
[19] = tested on: Cell membrane; assay: Induction of cell membrane permeability in Staphylococcus aureus ATCC 25923 at 2 to 10 ug/ml by DiOC2 dye based flow cytometry assay; settings: dose 2-10 µg/ml
Method in brief: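 Exponential-phase cells (OD600 0.2–0.3) treated at 2 or 10 μg mL−1; bithionol 4 μg mL−1 as positive control. Washed twice in PBS and resuspended in buffer. To-PRO 3 iodide (red) and DiOC2 (green) added and cells analysed at once by flow cytometry. Permeabilization read as the red/green ratio.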

[20] = tested on: Cell membrane; assay: Induction of cell membrane disruption in Staphylococcus aureus ATCC 25923 at 4 ug/ml incubated for 4 hrs by scanning electron microscopy; settings: dose 4.0 µg/ml
Method in brief: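 Cells grown overnight in TSB, diluted 1:100 and grown to OD600 0.4, then treated for 4 h; bithionol 10 μg mL−1 as positive control, DMSO as negative control. Fixed in chilled 2.5% glutaraldehyde in 0.1 M cacodylate, post-fixed in 1% OsO4, ethanol-dehydrated, dried with HMDS and platinum-coated. Imaged at 5 kV.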

[21] = tested on: Erythrocyte; assay: Cytotoxicity against human RBC at 20 ug/ml incubated for 30 mins by spectrophotometric method; type: toxicity, cell-based; settings: 0.5 h, dose 20 µg/ml
Method in brief: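 Hemolysis of 5% human RBCs exposed to compound at 5–20 μg mL−1 for 30 min at 37 °C. Intact cells were pelleted by centrifugation and supernatant absorbance read at 540 nm. Values are percent of 1% Triton X-100 lysis, with DMSO as negative control. Triplicate.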

[22] = tested on: Enterococcus faecium; assay: Bactericidal activity against vancomycin-resistant Enterococcus faecium ATCC 700221 assessed as reduction in colony forming unit incubated for 20 hrs; settings: ATCC 700221, 20 h

FC(F)(F)c1n[nH]cc1[C@@H]1Nc2ccc(S(F)(F)(F)(F)F)cc2[C@H]2[C@@H]3CC[C@@H](C3)[C@H]21
MIC [1]: 4 µg/mL (≈ 8.71 µM) | MIC [2]: 2 µg/mL (≈ 4.35 µM) | MIC [3]: 4 µg/mL (≈ 8.71 µM) | MBC [4]: 8 µg/mL (≈ 17.4 µM) | MBC [5]: 8 µg/mL (≈ 17.4 µM) | MBC [6]: 4 µg/mL (≈ 8.71 µM) | MBC [7]: 8 µg/mL (≈ 17.4 µM) | MBC [8]: 4 µg/mL (≈ 8.71 µM) | MIC [9]: 2 µg/mL (≈ 4.35 µM) | MIC [10]: 2 µg/mL (≈ 4.35 µM) | MIC [11]: 2 µg/mL (≈ 4.35 µM) | MIC [12]: 2 µg/mL (≈ 4.35 µM) | MIC [13]: 1 µg/mL (≈ 2.18 µM) | Activity [14]: Active | Activity [15]: Active | Activity [16]: Active | fold change (FC) [17]: 1 | fold change (FC) [18]: 1 | Activity [19]: Active | Activity [20]: Active | Activity [21]: Non-Toxic | MBC [22]: 4 µg/mL (≈ 8.71 µM)
